≈ marks a conversion by molar mass, not a printed value.
Tests used:
[1] = tested on: Mycolicibacterium smegmatis; assay: Antibacterial activity against Mycobacterium smegmatis mc2 155 expressing tomato RFP assessed as bacterial growth inhibition incubated for 3 days in 7H9 medium by RFP fluorescence based broth microdilution method; format: functional; conditions: mc2 155, 72 h, time 3 day
How it was run: (§1)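 Broth microdilution in 7H9 with 10 % ADS and 0.05 % Tween 80. Twofold nine-point dilution series. Inoculum 5 x 10⁵ cells/mL taken from a mid-log preculture. Incubation at 37 °C, 3 days for M. smegmatis and M. abscessus, 5 days for M. intracellulare. Read-out by RFP fluorescence (ex 544/em 590 nm). Controls were 1 % DMSO and 100 μM amikacin. MIC₉₀ from duplicates, averaged.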

[2] = tested on: Mycobacterium tuberculosis; assay: Antibacterial activity against Mycobacterium tuberculosis H37Rv ATCC 27294 assessed as bacterial growth inhibition incubated for 7 days in 7H9 medium by optical density based microplate reader analysis; format: functional; conditions: H37Rv ATCC 27294, 168 h, time 7 day
How it was run: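 Compounds serially diluted in flat-bottom 96-well plates. Mid-log culture mixed in to a final OD₆₀₀ of 0.05. Sealed plates incubated in humidified boxes at 37 °C for 7 days with shaking at 80 rpm. Turbidity read at 600 nm. MIC₉₀ taken from dose–response curves. Two biological replicates, averaged.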

[3] = tested on: Mycobacteroides abscessus; assay: Antibacterial activity against Mycobacterium abscessus ATCC 19977 expressing tomato RFP assessed as bacterial growth inhibition incubated for 3 days in 7H9 medium by RFP fluorescence based broth microdilution method; format: functional; conditions: ATCC 19977, 72 h, time 3 day; how it was run: as §1
[4] = tested on: Mycobacteroides abscessus; assay: Antibacterial activity against Mycobacterium abscessus ATCC 19977 expressing tomato RFP assessed as bacterial growth inhibition incubated for 3 days in MHII medium by RFP fluorescence based broth microdilution method; format: functional; conditions: ATCC 19977, 72 h, time 3 day
How it was run: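 Broth microdilution in MHII broth with 0.05 % Tween 80, against the RFP-expressing strain. Twofold nine-point dilution series. Inoculum 5 x 10⁵ cells/mL from a mid-log preculture. Incubated 3 days at 37 °C. Read-out by RFP fluorescence (ex 544/em 590 nm). Controls were 1 % DMSO and 100 μM amikacin. MIC₉₀ from duplicates, averaged.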

[5] = tested on: Mycobacterium intracellulare; assay: Antibacterial activity against Mycobacterium intracellulare ATCC 35761 expressing tomato RFP assessed as bacterial growth inhibition incubated for 5 days in 7H9 medium by RFP fluorescence based broth microdilution method; format: functional; conditions: ATCC 35761, 120 h, time 5 day; how it was run: as §1
[6] = tested on: Mycobacteroides abscessus; assay: Antibacterial activity against Mycobacterium abscessus Bamboo harboring inactive clarithromycin-sensitive erm41 C28 sequevar assessed as bacterial growth inhibition incubated for 3 days in 7H9 medium by optical density based method; format: functional; conditions: 72 h, time 3 day
[7] = tested on: Mycobacteroides abscessus; assay: Antibacterial activity against Mycobacterium abscessus ATCC 19977 expressing tomato RFP infected in human THP-1 cells assessed as bacterial growth inhibition incubated for 4 days in RPMI medium by RFP fluorescence based assay; format: functional; conditions: ATCC 19977, 96 h, time 4 day
How it was run: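 RFP M. abscessus washed, moved into RPMI, filtered through 5 µm and opsonised with 10 % human serum for 30 min. THP-1 cells infected at MOI 5:1 with PMA 40 ng/mL for 4 h at 37 °C, then washed. Infected cells (1x10⁵/well) given a ten-point twofold series. Incubated 4 days at 37 °C, 5 % CO₂. Cells PFA-fixed and DAPI-stained. RFP quantified by imaging. Controls were DMSO and 1.5 µM bedaquiline. Duplicate.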

A-375 = assay: Cytotoxicity against human A-375 cells assessed as reduction in cell viability incubated for 72 hrs by SRB assay; format: toxicity, cell-based
HT-29 = assay: Cytotoxicity against human HT-29 cells assessed as reduction in cell viability incubated for 72 hrs by SRB assay; format: toxicity, cell-based
MCF7 = assay: Cytotoxicity against human MCF7 cells assessed as reduction in cell viability incubated for 72 hrs by SRB assay; format: toxicity, cell-based
A2780 = assay: Cytotoxicity against human A2780 cells assessed as reduction in cell viability incubated for 72 hrs by SRB assay; format: toxicity, cell-based
[8] = Cytotoxicity against mouse NIH3T3 cells assessed as reduction in cell viability incubated for 72 hrs by SRB assay; format: toxicity, cell-based; conditions: mouse, NIH3T3 cells
HeLa = assay: Cytotoxicity against human HeLa cells assessed as reduction in cell viability incubated for 72 hrs by SRB assay; format: toxicity, cell-based
[9] = Kinetic solubility of compound in PBS at 0.78 to 500 uM measured immediately by nephelometric method; format: physicochemical; conditions: buffer, dose 0.78-500 µM
How it was run: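 DMSO stocks prediluted in DMSO, then diluted 1:50 into PBS (2 % DMSO final) and read immediately by nephelometry at 0.78–500 μM; blank-corrected data fitted by segmental regression; quadruplicates from one stock.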

Row | Structure (SMILES) | MIC90 [1] [µM] | MIC90 [2] [µM] | MIC90 [3] [µM] | MIC90 [4] [µM] | MIC90 [5] [µM] | MIC50 [6] [µM] | MIC90 [6] [µM] | MIC50 [7] [µM] | MIC90 [7] [µM] | EC50 (A-375) [µM] | EC50 (HT-29) [µM] | EC50 (MCF7) [µM] | EC50 (A2780) [µM] | EC50 at 72 h [8] [µM] | EC50 (HeLa) [µM] | Kinetic_solubility [9] [µM]
1 | O=C(N[C@H](Cc1cccs1)C(=O)Nc1ccccc1N1CC[S+]([O-])CC1)c1cccs1 | 3.13 (≈ 1.48 µg/mL) | 3.13 (≈ 1.48 µg/mL) | 12.5 (≈ 5.92 µg/mL) | 12.5 (≈ 5.92 µg/mL) | 0.2 (≈ 0.0947 µg/mL) | 1.3 (≈ 0.616 µg/mL) | 5.8 (≈ 2.75 µg/mL) | 12.5 (≈ 5.92 µg/mL) | 100 (≈ 47.4 µg/mL) | > 30 | > 30 | > 30 | > 30 | > 30 | > 30 | 60
2 | O=C(N[C@H](Cc1ccccc1)C(=O)Nc1ccccc1C1CCSCC1)c1cccs1 | 6.25 (≈ 2.82 µg/mL) | > 25 | 50 (≈ 22.5 µg/mL) | 100 (≈ 45.1 µg/mL) | 6.25 (≈ 2.82 µg/mL) | 21 (≈ 9.46 µg/mL) | 44 (≈ 19.8 µg/mL) | > 100 | > 100 | > 30 | > 30 | > 30 | > 30 | > 30 | > 30 | 39
3 | O=C(N[C@H](Cc1ccc(O)cc1)C(=O)Nc1cc(F)ccc1N1CCSCC1)c1ccccc1F | 6.25 (≈ 3.11 µg/mL) | 1.56 (≈ 0.776 µg/mL) | – | 50 (≈ 24.9 µg/mL) | 0.2 (≈ 0.0995 µg/mL) | 1.7 (≈ 0.846 µg/mL) | 15 (≈ 7.46 µg/mL) | 6.25 (≈ 3.11 µg/mL) | 25 (≈ 12.4 µg/mL) | > 30 | > 30 | > 30 | > 30 | > 30 | > 30 | 58
4 | O=C(N[C@H](Cc1ccsc1)C(=O)Nc1ccccc1N1CC[S+]([O-])CC1)c1cccs1 | 3.13 (≈ 1.48 µg/mL) | 6.25 (≈ 2.96 µg/mL) | 6.25 (≈ 2.96 µg/mL) | 12.5 (≈ 5.92 µg/mL) | 0.2 (≈ 0.0947 µg/mL) | 3.4 (≈ 1.61 µg/mL) | 15 (≈ 7.1 µg/mL) | 12.5 (≈ 5.92 µg/mL) | 100 (≈ 47.4 µg/mL) | > 30 | > 30 | > 30 | > 30 | > 30 | > 30 | 74
5 | O=C(N[C@H](Cc1ccccc1)C(=O)Nc1cc(F)ccc1N1CCSCC1)c1cccs1 | 3.13 (≈ 1.47 µg/mL) | 1.56 (≈ 0.733 µg/mL) | 25 (≈ 11.7 µg/mL) | 50 (≈ 23.5 µg/mL) | 0.78 (≈ 0.366 µg/mL) | 1.4 (≈ 0.657 µg/mL) | 14 (≈ 6.57 µg/mL) | 3.13 (≈ 1.47 µg/mL) | > 100 | > 30 | > 30 | > 30 | > 30 | > 30 | > 30 | 37
6 | O=C(N[C@H](Cc1ccccc1)C(=O)Nc1cc(F)ccc1N1CC[S+]([O-])CC1)c1cccs1 | 1.56 (≈ 0.758 µg/mL) | 0.4 (≈ 0.194 µg/mL) | 1.56 (≈ 0.758 µg/mL) | 3.13 (≈ 1.52 µg/mL) | 0.05 (≈ 0.0243 µg/mL) | 0.28 (≈ 0.136 µg/mL) | 1.9 (≈ 0.923 µg/mL) | 0.78 (≈ 0.379 µg/mL) | 25 (≈ 12.1 µg/mL) | > 30 | > 30 | > 30 | > 30 | > 30 | > 30 | 131
7 | O=C(N[C@H](Cc1ccsc1)C(=O)Nc1ccccc1N1CC[S+]([O-])CC1)c1ccccc1F | 1.56 (≈ 0.758 µg/mL) | 3.13 (≈ 1.52 µg/mL) | 6.25 (≈ 3.04 µg/mL) | 12.5 (≈ 6.07 µg/mL) | 0.2 (≈ 0.0971 µg/mL) | 1.5 (≈ 0.728 µg/mL) | 4.4 (≈ 2.14 µg/mL) | 6.25 (≈ 3.04 µg/mL) | 50 (≈ 24.3 µg/mL) | > 30 | > 30 | > 30 | > 30 | > 30 | > 30 | 96
8 | O=C(N[C@H](Cc1ccc(O)cc1)C(=O)Nc1cc(F)ccc1N1CCSCC1)c1cccs1 | 12.5 (≈ 6.07 µg/mL) | 0.78 (≈ 0.379 µg/mL) | 12.5 (≈ 6.07 µg/mL) | – | 0.1 (≈ 0.0486 µg/mL) | 1.6 (≈ 0.777 µg/mL) | 15 (≈ 7.28 µg/mL) | 12.5 (≈ 6.07 µg/mL) | 50 (≈ 24.3 µg/mL) | > 30 | > 30 | > 30 | > 30 | > 30 | > 30 | 78

— ChEMBL document CHEMBL5344415, “Synthesis and Characterization of Phenylalanine Amides Active against Mycobacterium abscessus and Other Mycobacteria” (J Med Chem, 2023)
